Experimental data reported in ChEMBL document CHEMBL1128642, “Discovery of an orally bioavailable NK1 receptor antagonist, (2S,3S)-(2-methoxy-5-tetrazol-1-ylbenzyl)(2-phenylpiperidin-3-yl)amine (GR203040), with potent antiemetic activity” (J Med Chem, 1995).

Experiments:
Substance-P receptor = Substance-P receptor (Homo sapiens, UniProt P25103); assay: Binding affinity to Tachykinin receptor 1 stably expressed in chinese hamster ovary (CHO) cells; type: cell-based
How it was run: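 Membranes from CHO cells stably expressing human NK1 receptor, grown in DMEM/F12 with 10% FCS and 4 mM glutamine. Incubated 40 min at 22 °C with 0.7–1.0 nM [3H]substance P (final) in HEPES 50 mM/3 mM MnCl2, pH 7.4, 3 µg protein.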

Canis familiaris = species on record: Canis familiaris; assay: In vitro metabolic turnover (% parent lost) after exposure to dog hepatic microsomes (hepatic first pass metabolism); type: functional; conditions: Canis lupus familiaris, Liver
How it was run: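 Dog liver microsomes with an NADPH-regenerating system, shaken at 37 °C. Centrifuged, then parent compound quantified by reverse-phase HPLC with UV detection at 215 nm. Turnover (% parent lost) taken from the peak-area difference versus a control incubation lacking NADPH regeneration.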

[1] = Lipophilicity; type: physicochemical; conditions: octanol/water
[2] = Compound was evaluated in vivo for plasma clearance in dog after intravenous dose at 2 mg/Kg; type: ADME, organism-based, Canis lupus familiaris; conditions: read-out: Clp
How it was run: (§1)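 Beagle dogs, iv then oral crossover at 2 mg/kg with wash-out between doses. Blood drawn predose and at 0.08–8 h; plasma prepared at about 5 °C. Parent compound measured by solid-phase extraction and reversed-phase HPLC-UV. Plasma clearance taken from iv dosing; oral bioavailability F calculated from both routes.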

[3] = Oral bioavailability in dog; type: ADME, organism-based, Canis lupus familiaris; conditions: in vivo; how it was run: as §1
Mustela putorius furo [4] = assay: Compound was evaluated in vivo for its antiemetic activity in ferret, which was administered subcutaneously 90 minutes before (90 ptt) induction of emesis; type: functional
How it was run: (§2)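 Adult male ferrets (1.0–1.7 kg), whole-body X-irradiation at 2 Gy over about 5 min. Antagonist given sc 90 min before irradiation or immediately after it. Retches and vomits counted. ID90 is the lowest dose giving ≥90% inhibition of emesis versus untreated irradiated controls; n per group reported.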

[5] = system: Substance-P receptor (Meriones unguiculatus); assay: Compound was evaluated for its ex vivo binding affinity towards substance P receptor measured 15 minutes post administration to gerbil; conditions: Gerbillinae
Mustela putorius furo [6] = assay: Compound was evaluated in vivo for its antiemetic activity in ferret, which was administered subcutaneously immediately after (0 ptt) induction of emesis; type: functional; how it was run: as §2
[7] = Partition coefficient (logD); type: physicochemical; conditions: octanol/water
Mustela putorius furo [8] = assay: Compound was evaluated in vivo for its antiemetic activity in ferret, which was administered subcutaneously 90 minutes before (90 ptt) induction of emesis;>80% inhibition observed; type: functional

Substance-P receptor, sequence (P25103 whole entry): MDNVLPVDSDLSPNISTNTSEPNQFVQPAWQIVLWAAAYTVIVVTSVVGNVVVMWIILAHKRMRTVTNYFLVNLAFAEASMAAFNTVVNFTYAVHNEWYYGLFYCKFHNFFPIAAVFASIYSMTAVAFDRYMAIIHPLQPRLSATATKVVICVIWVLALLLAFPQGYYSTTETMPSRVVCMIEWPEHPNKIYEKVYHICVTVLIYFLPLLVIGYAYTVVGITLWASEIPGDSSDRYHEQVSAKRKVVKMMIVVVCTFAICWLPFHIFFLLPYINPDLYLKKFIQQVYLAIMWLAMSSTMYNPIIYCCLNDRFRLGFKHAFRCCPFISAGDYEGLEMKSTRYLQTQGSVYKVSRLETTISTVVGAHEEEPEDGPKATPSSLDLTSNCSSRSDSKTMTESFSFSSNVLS

Ki (Substance-P receptor) [nM] | logD [1] | clearance [2] [mL/min/kg] | bioavailability [3] [%] | ED50 [5] [mg/kg] | logD [7] | Structure (SMILES) | Metabolic turnover (Canis familiaris) [%] | ID90 (Mustela putorius furo [4]) [mg/kg] | ID90 (Mustela putorius furo [6]) [mg/kg] | ID90 (Mustela putorius furo [8]) [mg/kg]
0.0501 | 2.5 |  |  |  |  | COc1ccc(Br)cc1CN[C@H]1CCCN[C@H]1c1ccccc1 | 60 |  |  | 
0.501 | 0.2 | 23 | 42 | > 0.3 |  | COc1ccc(S(C)(=O)=O)cc1CN[C@H]1CCCN[C@H]1c1ccccc1 | 25 | >10 | >10 | 
0.0501 |  | 24 | 76 |  | 0.8 | COc1ccc(-n2cnnn2)cc1CN[C@H]1CCCN[C@H]1c1ccccc1 | 51 | 0.1 | 0.1 | 
0.126 |  |  |  |  | 0.8 | COc1ccc(-n2ncnn2)cc1CN[C@H]1CCCN[C@H]1c1ccccc1 | 65 | >1 |  | 
0.0501 | 2.3 |  |  |  |  | COc1ccc(-c2c(C)noc2C)cc1CN[C@H]1CCCN[C@H]1c1ccccc1 | 92 | 1 |  | 
0.158 | 1.4 |  |  |  |  | COc1ccc(-c2cncnc2)cc1CN[C@H]1CCCN[C@H]1c1ccccc1 | 36 | >3 | 3 | 
 | 1.4 | 94 | < 10 |  |  | COc1ccccc1CN[C@H]1CCCN[C@H]1c1ccccc1 [CP-99994] | 100 |  | 1 | 1
2.51 | 1.4 |  |  |  |  | COc1ccc(-c2nnn(C)n2)cc1CN[C@H]1CCCN[C@H]1c1ccccc1 | 63 | >3 |  | 
0.2 | 0.5 |  |  |  |  | COc1ccc(-c2nnnn2C)cc1CN[C@H]1CCCN[C@H]1c1ccccc1 | 27 | >3 |  | 
0.0316 | 3.1 |  |  |  |  | COc1ccc(-c2ccsc2)cc1CN[C@H]1CCCN[C@H]1c1ccccc1 | 92 |  | >3 | 
0.0794 | 2 |  |  |  |  | COc1ccc(SC)cc1CN[C@H]1CCCN[C@H]1c1ccccc1 | 94 |  | 1 | 
0.794 | 2.3 |  |  |  |  | COc1ccc(-c2nccs2)cc1CN[C@H]1CCCN[C@H]1c1ccccc1 | 61 |  | >3 | 
0.158 | 1.2 |  |  |  |  | COc1ccc(-n2cncn2)cc1CN[C@H]1CCCN[C@H]1c1ccccc1 | 55 | >3 | 3 | 
0.158 | 1.8 |  |  |  |  | COc1ccc(F)cc1CN[C@H]1CCCN[C@H]1c1ccccc1 |  |  | 3 | 
2 | 1.2 |  |  |  |  | COc1ccc(-c2nccn2C)cc1CN[C@H]1CCCN[C@H]1c1ccccc1 | 90 | >3 |  | 
0.0631 | 2.2 |  |  |  |  | COc1ccc(-c2ccncc2)cc1CN[C@H]1CCCN[C@H]1c1ccccc1 | 98 |  | 0.3 | 
0.794 | 2.3 |  |  |  |  | COc1ccc(-c2c(C)nn(C)c2C)cc1CN[C@H]1CCCN[C@H]1c1ccccc1 | 82 |  |  | 
0.0631 | 2.5 | 45 | < 10 |  |  | COc1ccc(-c2ccoc2)cc1CN[C@H]1CCCN[C@H]1c1ccccc1 | 85 | 0.3 | 0.3 | 
0.501 | 3 |  |  |  |  | COc1ccc(-c2ccco2)cc1CN[C@H]1CCCN[C@H]1c1ccccc1 | 100 | >3 |  | 
